This note sets out measurements from ChEMBL document CHEMBL1127469, “Decapeptide agonists of human C5a: the relationship between conformation and spasmogenic and platelet aggregatory activities” (J Med Chem, 1994).

The target in assay [1] is T1, C5a anaphylatoxin chemotactic receptor 1 (Cavia porcellus) (UniProt O70129).
T1 sequence (whole entry): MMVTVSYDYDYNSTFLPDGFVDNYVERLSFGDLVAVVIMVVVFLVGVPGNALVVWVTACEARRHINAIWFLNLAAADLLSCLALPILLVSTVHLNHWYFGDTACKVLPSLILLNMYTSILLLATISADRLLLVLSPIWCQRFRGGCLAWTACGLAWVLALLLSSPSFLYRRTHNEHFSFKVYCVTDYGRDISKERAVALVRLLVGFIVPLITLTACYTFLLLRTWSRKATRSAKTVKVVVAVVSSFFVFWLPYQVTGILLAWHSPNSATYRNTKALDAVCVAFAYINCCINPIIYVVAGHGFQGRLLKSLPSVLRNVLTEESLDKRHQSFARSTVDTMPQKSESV
The assay can be described thus: Pharmacological activity against C5a receptor in guinea pig ileum. The class given is tissue-based. The gist of the method: (§1)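 Isometric contraction of tissue strips in 2 mL organ baths of Krebs-Ringers solution, 37 °C, pH 7.4, gassed with 95% O2/5% CO2, equilibrated 1 h. Tachyphylaxis prevents cumulative curves, so each strip gets one peptide concentration, then histamine 10 μM. Response is taken as % of the histamine maximum. EC50 comes from probit analysis, reported as pD2 (-log EC50, M), mean ± SE.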

The species entered for assay [2] is Cavia porcellus. The assay can be described thus: Effective dose required for smooth muscle contraction in guinea pig ileum. It is filed as functional. Particulars: Muscle tissue. The gist of the method:
as §1

Assay [3] has as its target T2, C5a anaphylatoxin chemotactic receptor 1 (Homo sapiens) (UniProt P21730).
T2 sequence (whole entry): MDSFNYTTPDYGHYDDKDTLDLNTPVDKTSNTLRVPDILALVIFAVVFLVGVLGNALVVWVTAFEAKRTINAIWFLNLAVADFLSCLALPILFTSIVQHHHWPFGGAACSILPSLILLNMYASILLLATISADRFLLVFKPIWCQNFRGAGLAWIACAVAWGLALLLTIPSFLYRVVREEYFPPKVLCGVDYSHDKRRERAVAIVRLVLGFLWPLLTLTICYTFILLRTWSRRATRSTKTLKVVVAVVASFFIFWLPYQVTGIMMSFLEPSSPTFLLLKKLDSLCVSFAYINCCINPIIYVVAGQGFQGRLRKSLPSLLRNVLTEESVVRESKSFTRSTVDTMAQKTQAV
The assay can be described thus: Pharmacological activity against C5a receptor in human fetal artery. A digest of the protocol: as §1

Assay [4] is filed under the species Homo sapiens. The assay can be described thus: Effective dose required for smooth muscle contraction in human fetal artery. The class given is functional. Particulars: Muscle tissue. A digest of the protocol: as §1
The species entered for assay [5] is Cavia porcellus. Nature of the assay: Platelet aggregation in guinea pig. It is filed as functional. A digest of the protocol: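 Platelet-rich plasma from arterial blood of anesthetized male Hartley guinea pigs, diluted to 3 × 10^8 platelets/mL in 0.39% sodium citrate. Peptides are serially diluted 1.5-fold and shaken with plasma and a 3 mm glass bead at 100 rpm, 5 min, 37 °C. Aggregation is scored visually at 40×. The threshold is the greatest dilution giving visible aggregation. At least three independent duplicate runs; C5a and C3a serve as standards.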

The species entered for assay [6] is Cavia porcellus. Nature of the assay: Effective dose required for smooth muscle contraction in Guinea pig lung parenchyma. The class given is functional. The gist of the method:
as §1

The test system of assay [7] is C5a anaphylatoxin chemotactic receptor 1 (Cavia porcellus). Nature of the assay: Tested for pharmacological activity against C5a receptor in Guinea pig lung parenchyma.

In general, EC50 refers to the midpoint of the concentration-response curve.

Bridge positions count the residues as written; N and C are the ends. Peptide text beside a SMILES is read from it.

On to H-YSFKDMQLGR-OH, for which the figures for the pD2 in assay [1] and in assay [3] were 4.51 and 5.05, respectively. Also, the EC50 in assay [2] was 37.5 µM; in assay [4], 11.2 µM; in assay [6] it was 28.4 µM. The compound also yielded a Platelet aggregation in assay [5] of 22.9 µM.
In assay [5], H-ISFKDMQLGR-OH had a Platelet aggregation of 86.3 µM.
The compound `CSCC[C@H](NC(=O)[C@H](CC(=O)O)NC(=O)[C@H](CCCCN)NC(=O)[C@H](Cc1ccccc1)NC(=O)[C@H](CO)NC(=O)[C@@H](N)Cc1ccc(O)cc1)C(=O)N[C@@H](CCC(N)=O)C(=O)N[C@@H](CC(C)C)C(=O)N[C@H](C)C(=O)N[C@@H](CCCN=C(N)N)C(=O)O` yielded a pD2 in assay [3] of 5.42. In assay [4], this compound had a 50% effective concentration (EC50) of 12.2 µM. This compound gave a Platelet aggregation in assay [5] of 20 µM.
With `C[C@H](NC(=O)[C@@H]1CCCN1C(=O)[C@H](CCS)NC(=O)[C@H](CC(=O)O)NC(=O)[C@H](CCCCN)NC(=O)[C@H](Cc1ccccc1)NC(=O)[C@H](CO)NC(=O)[C@@H](N)Cc1ccc(O)cc1)C(=O)N[C@H](C)C(=O)N[C@@H](CCCN=C(N)N)C(=O)O`, the pD2 in assay [3] was determined as 4.86.
`CSCC[C@H](NC(=O)CNC(=O)[C@H](CCCCN)NC(=O)[C@H](Cc1ccccc1)NC(=O)[C@H](CO)NC(=O)[C@@H](N)Cc1ccc(O)cc1)C(=O)N[C@@H](CC(C)C)C(=O)N[C@@H](CC(C)C)C(=O)NCC(=O)N[C@H](CCCN=C(N)N)C(=O)O`: in assay [3], the pD2 was found to be 4.43. The compound also returned an EC50 in assay [4] of 40 µM.
Regarding `CSCC[C@H](NC(=O)[C@H](CC(=O)O)NC(=O)[C@H](CCCCN)NC(=O)[C@H](Cc1ccccc1)NC(=O)[C@H](CO)NC(=O)[C@@H](N)Cc1ccc(O)cc1)C(=O)N[C@@H](CCC(N)=O)C(=O)N[C@@H](CC(C)C)C(=O)N1CCC[C@H]1C(=O)N[C@@H](CCCN=C(N)N)C(=O)O`, the pD2 in assay [3] was < 3. The EC50 in assay [4] was > 1000 µM. For the same compound, the Platelet aggregation in assay [5] was determined as 225 µM.
Consider `CC(C)C[C@H](NC(=O)[C@@H]1CCCN1C(=O)[C@H](C)NC(=O)[C@H](CC(=O)O)NC(=O)[C@H](CCCCN)NC(=O)[C@H](Cc1ccccc1)NC(=O)[C@H](CO)NC(=O)[C@@H](N)Cc1ccc(O)cc1)C(=O)NCC(=O)N[C@@H](CCCN=C(N)N)C(=O)O`, for which the pD2 in assay [1] is 4.79; in assay [3], 6.11. The EC50 in assay [2] was determined as 26.6 µM; in assay [4], 1.74 µM. The compound also showed a Platelet aggregation in assay [5] of 7.4 µM.
Consider `CC(C)C[C@H](NC(=O)[C@@H]1CCCN1C(=O)[C@H](CS)NC(=O)[C@H](CC(=O)O)NC(=O)[C@H](CCCCN)NC(=O)[C@H](Cc1ccccc1)NC(=O)[C@H](CO)NC(=O)[C@@H](N)Cc1ccc(O)cc1)C(=O)N[C@@H](CS)C(=O)N[C@@H](CCCN=C(N)N)C(=O)O` (H-YSFKDCPLCR-OH), for which the pD2 in assay [3] is 4.67. Besides, in assay [4], the response was half-maximal at 26.6 µM (EC50). In assay [5], this compound registered a Platelet aggregation of 4.1 µM.
`CSCC[C@H](NC(=O)[C@H](CC(=O)O)NC(=O)[C@H](CCCCN)NC(=O)[C@H](Cc1ccccc1)NC(=O)[C@H](CO)NC(=O)[C@@H](N)Cc1ccc(O)cc1)C(=O)N1CCC[C@H]1C(=O)N[C@@H](CC(C)C)C(=O)NCC(=O)N[C@@H](CCCN=C(N)N)C(=O)O`: the pD2 in assay [1] turned out to be 5.14; in assay [3], 6.18. In addition, the EC50 is 11.5 µM in assay [2], 1.13 µM in assay [4] and 8.1 µM in assay [6]. In assay [5], this compound gave a Platelet aggregation of 6.3 µM.
For `CSCC[C@H](NC(=O)[C@H](CC(=O)O)NC(=O)[C@H](CCCCN)NC(=O)[C@H](Cc1ccccc1)NC(=O)[C@H](CO)NC(=O)[C@@H](N)Cc1ccc(O)cc1)C(=O)N1CCC[C@H]1C(=O)N[C@@H](C)C(=O)NCC(=O)N[C@@H](CCCN=C(N)N)C(=O)O`, in assay [3], the pD2 is < 3. Further, in assay [4], the EC50 is > 1000 µM. Also, the Platelet aggregation in assay [5] turned out to be 101 µM.
In the case of H-YSFKGLLLGR-OH, the pD2 in assay [1] was determined as 4.74; in assay [3], 5.21. The EC50 in assay [2] was determined as 18.1 µM; in assay [4], 6.6 µM; in assay [6], 22.1 µM. The Platelet aggregation in assay [5] is 21 µM.
In the case of H-YSFKDMQPGR-OH, the values for the pD2 in assay [1] and in assay [3] were 3.64 and 4.4, respectively. Moreover, the results for the EC50 in assay [2] and in assay [4] were 344 µM and 48 µM, respectively. Further, the Platelet aggregation in assay [5] came to 500 µM.
Regarding `CC(C)C[C@@H]1NC(=O)[C@@H]2CCCN2C(=O)[C@@H](NC(=O)[C@H](CC(=O)O)NC(=O)[C@H](CCCCN)NC(=O)[C@H](Cc2ccccc2)NC(=O)[C@H](CO)NC(=O)[C@@H](N)Cc2ccc(O)cc2)CSSC[C@@H](C(=O)N[C@@H](CCCN=C(N)N)C(=O)O)NC1=O` (H-YSFKDCPLCR-OH; disulfide 6-9), the pD2 in assay [3] was < 4. Also, a half-maximal response in assay [4] (EC50) required 162 µM. In assay [5], the Platelet aggregation was >410 µM.
Take `CSCC[C@H](NC(=O)CNC(=O)[C@H](CCCCN)NC(=O)[C@H](Cc1ccccc1)NC(=O)[C@H](CO)NC(=O)[C@@H](N)Cc1ccc(O)cc1)C(=O)N[C@@H](CC(C)C)C(=O)N[C@@H](CC(C)C)C(=O)NCC(=O)N[C@@H](CCCN=C(N)N)C(=O)O`: the pD2 in assay [1] is 4.61; in assay [3] it was 5.34; in assay [7] it was 5. Further, the results for the EC50 in assay [2], in assay [4] and in assay [6] were 26.8 µM, 4.9 µM and 15.1 µM, respectively. In assay [5], this compound displayed a Platelet aggregation of 10.5 µM.
For H-YSFKDCPLGR-OH, the pD2 in assay [3] came out at 5.79. Besides, in assay [4], a half-maximal response (EC50) required 2.04 µM. The Platelet aggregation in assay [5] was determined as 2.3 µM.
For H-YSFKGMPLGR-OH, in that order: 6.23, 0.59 µM and 6.3 µM.
For H-YSFKDMPPGR-OH, in that order: 4.68, 25.1 µM and 80 µM.
The corresponding values for `CSCC[C@H](NC(=O)[C@H](CC(=O)O)NC(=O)[C@H](CCCCN)NC(=O)[C@H](Cc1ccccc1)NC(=O)[C@H](CO)NC(=O)[C@@H](N)Cc1ccc(O)cc1)C(=O)N[C@@H](CCC(N)=O)C(=O)N[C@@H](CC(C)C)C(=O)N[C@@H](C)C(=O)N[C@@H](CCCN=C(N)N)C(=O)O` are 4.04, 122 µM and 34 µM.
